Results taken from ChEMBL document CHEMBL1143704, “Cyathusals A, B, and C, antioxidants from the fermented mushroom Cyathus stercoreus” (J Nat Prod, 2007).

What was measured:
[1] = Antioxidant activity assessed as ABTS radical scavenging activity after 7 mins
[2] = system: Radical scavenging activity; test: Antioxidant activity assessed as DPPH radical scavenging activity after 30 mins; type: functional
In short: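 10 µL DMSO sample dilutions (DMSO alone as control) added to 190 µL of 1.5 × 10^-4 M ethanolic DPPH radical. Incubated 30 min at 25 °C, then A517 read at steady state. % scavenged = (1 − Atest/Acontrol) × 100. EC50 is the concentration scavenging 50% of the DPPH radical.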

Compound | EC50 [1] | EC50 [2]
COc1ccc(O)c(C(C)(C)C)c1.COc1ccc(O)cc1C(C)(C)C [BUTYLATED HYDROXYANISOLE] | 11.7 µM | 97.1 µM
C/C=C/c1cc2c(c(=O)o1)-c1c(O)c(O)c(OC)c(C=O)c1C(O)O2 (configuration not stated) [CYATHUSAL B] | 11.1 µM | 46 µM
C/C=C/c1cc2c(c(=O)o1)-c1c(O)c(O)c(OC)c(C=O)c1CO2 [CYATHUSAL A] | 7.86 µM | 41.6 µM

The remaining lines, values ahead:

EC50 [1] | EC50 [2] | Compound
8.36 µM | 28.6 µM | C/C=C/c1cc2c(c(=O)o1)-c1c(O)c(O)c(OC)c(C=O)c1C(OC)O2 (configuration not stated) [PULVINATAL]
14.5 µM | 37.6 µM | Cc1c(C)c2c(c(C)c1O)CCC(C)(C(=O)O)O2 (configuration not stated) [TROLOX]
9.1 µM | 26.6 µM | C/C=C/c1cc2c(c(=O)o1)-c1c(O)c(O)c(OC)c(C=O)c1C(OC(C)C)O2 (configuration not stated) [CYATHUSAL C]
